A short description of assay [1]: Growth inhibition of human WI38 cells after 48 hrs by WST8 assay. The assay is classed as cell-based. The note with it: WI-38, 48 h. A digest of the protocol:
(§1)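 Cells seeded at ca. 5000 per well, held 24 h at 37 °C in 5% CO2, then exposed 48 h to samples dissolved in DMSO. Media with 10% FBS: WI-38 in Eagle's MEM, VA-13 in RITC 80-7, HepG2 in D-MEM. WST-8 formazan read at 450 nm. Viability is background-corrected versus control, IC50 is taken from viability–concentration plots, and values are means of three independent experiments.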

For assay [2], the system named is HepG2. The assay is described as follows: Growth inhibition of human HepG2 cells after 48 hrs by WST8 assay. The note with it: HepG2, 48 h. The assay is classed as functional, cell-based. In short, it runs like this: as §1
A general note: Tetrazolium dyes change colour on reduction, which living cells bring about.

A short description of assay [3]: Reversal of multidrug resistance in human 2780AD cells assessed as accumulation of calcein at 0.25 ug/mL after 15 mins by fluorescence technique relative to verapamil. It is filed as functional, A2780 ADR. A digest of the protocol: (§2)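 Same 2780AD set-up: 24 h pre-culture, then a 15 min compound pre-exposure (DMSO/PBS(-) dilution), calcein AM added (1 µM in PBS(-) as added) for 60 min, cold PBS(-) washes, and a calcein fluorescence read. Accumulation is expressed relative to that obtained with verapamil at the same concentration, mean of triplicates.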

Assay [4] in a line: Reversal of multidrug resistance in human 2780AD cells assessed as accumulation of calcein at 0.25 ug/mL after 15 mins by fluorescence technique relative to control. The assay is classed as functional, A2780 ADR. In short, it runs like this: (§3)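 MDR ovarian 2780AD cells (RPMI-1640, 10% FBS), ca. 1 × 10^5 per well, held 24 h at 37 °C in 5% CO2. Compounds in DMSO diluted with PBS(-) were added 15 min before calcein AM (1 µM in PBS(-) as added), incubated 60 min, then washed with cold PBS(-). Calcein fluorescence is given as a percentage of untreated control, mean of triplicates.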

Assay [5] can be described thus: Reversal of multidrug resistance in human 2780AD cells assessed as accumulation of calcein at 25 ug/mL after 15 mins by fluorescence technique relative to control. It is filed as functional, A2780 ADR. In short, it runs like this:
as §3

The nature of assay [6]: Reversal of multidrug resistance in human 2780AD cells assessed as accumulation of calcein at 25 ug/mL after 15 mins by fluorescence technique relative to verapamil. The assay is classed as functional, A2780 ADR. A digest of the protocol: as §2
Assay [7] is described as follows: Reversal of multidrug resistance in human 2780AD cells assessed as accumulation of calcein at 2.5 ug/mL after 15 mins by fluorescence technique relative to verapamil. It is filed as functional, A2780 ADR. A digest of the protocol:
as §2

Assay [8] is described as follows: Reversal of multidrug resistance in human 2780AD cells assessed as accumulation of calcein at 2.5 ug/mL after 15 mins by fluorescence technique relative to control. It is filed as functional, A2780 ADR. In short, it runs like this: as §3
Assay [9] concerns WI-38 VA13. The assay is described as follows: Growth inhibition of human VA13 cells after 48 hrs by WST8 assay. It is filed as functional, cell-based. The note with it: WI-38 VA13, 48 h. A digest of the protocol:
as §1

As for `COc1cc(C[C@@H]2C(=O)OC[C@H]2Cc2cc(OC)c3c(c2)OCO3)cc(O)c1O`, the IC50 in assay [1] is 141 µM; in assay [2], 162 µM; in assay [9] it was 181 µM. The Activity in [3] is listed as 110%; in assay [4], 98%; in assay [5], 120%; in assay [6], 84%; in assay [7] it was 86%; in assay [8], 91%.

For the compound `COc1cc(/C=C2/C(=O)OC[C@H]2Cc2cc(OC)c3c(c2)OCO3)cc(OC)c1O`, the half-inhibitory concentration (IC50) in assay [1] amounted to 241 µM; in [2] it was 198 µM; in assay [9], 157 µM. In addition, the Activity is 87% in [3]; 90% in assay [4]; 114% in assay [5]; 86% in assay [6]; 93% in assay [7]; 90% in [8].

For the compound `COc1cc(C[C@@H]2C(=O)OC[C@H]2Cc2cc(OC)c3c(c2)OCO3)cc(OC)c1OC`, the IC50 is over 232 µM in [1], 42.8 µM in assay [2] and 118 µM in [9]. For the same compound, the Activity in assay [3] was 92%; in assay [4] it was 96%; in [5], 155%; in assay [6], 116%; in assay [7], 102%; in [8] it was 99%.

On to `COc1cc(C[C@@H]2COC(=O)[C@H]2Cc2ccc3c(c2)OCO3)cc2c1OCO2`, for which the 50% inhibitory concentration (IC50) in assay [1], in [2] and in assay [9] was over 260 µM in each case. The Activity in assay [3] was 102%; in assay [4] it was 91%; in [5] it was 96%; in assay [6] it was 67%; in [7], 70%; in [8] it was 74%.

For `COc1cc(C[C@@H]2C(=O)OC[C@H]2Cc2ccc3c(c2)OCO3)cc(OC)c1O`, the IC50 was over 259 µM in [1], over 260 µM in assay [2] and 183 µM in assay [9]. The Activity in assay [3] is 90%; in assay [4] it was 93%; in [5] it was 127%; in assay [6], 96%; in [7], 97%; in [8] it was 94%.

Regarding `COc1cc(C[C@@H]2C(=O)OC[C@H]2Cc2cc(OC)c3c(c2)OCO3)cc(OC)c1O`, the IC50 in assay [1] was found to be 195 µM; in assay [2], 204 µM; in assay [9], 130 µM. Moreover, the Activity in assay [3] was 83%; in assay [4], 86%; in [5] it was 129%; in assay [6] it was 97%; in assay [7], 94%; in assay [8], 91%.

As to `COc1cc(C[C@@H]2C(=O)OC[C@H]2Cc2cc(OC)c3c(c2)OCO3)ccc1O`, the values for the IC50 in assay [1], in assay [2] and in [9] were over 259 µM, 200 µM and 210 µM, respectively. The Activity in assay [3] is listed as 74%; in assay [4], 77%; in assay [5] it was 85%; in assay [6], 64%; in assay [7], 89%; in assay [8], 86%.

As for `CC(=O)O[C@H]1C(=O)[C@@]2(C)[C@H]([C@H](OC(=O)c3ccccc3)[C@]3(O)C[C@H](OC(=O)[C@H](O)[C@@H](NC(=O)c4ccccc4)c4ccccc4)C(C)=C1C3(C)C)[C@]1(OC(C)=O)CO[C@@H]1C[C@@H]2O` [PACLITAXEL], the IC50 in assay [1] amounted to 0.034 µM; in assay [2] it was 6.9 µM; in assay [9], 0.0043 µM.

`COc1cc(C[C@@H](CO)[C@H](CO)Cc2cc(OC)c3c(c2)OCO3)cc2c1OCO2`: the values for the IC50 in [1], in [2] and in assay [9] were 185 µM, 151 µM and 219 µM, respectively. Moreover, the Activity in assay [3] is reported as 93%; in assay [4], 97%; in assay [5] it was 121%; in assay [6], 91%; in assay [7] it was 107%; in assay [8], 103%.

Turning to `COc1cc(C[C@@H]2C(=O)OC[C@H]2Cc2ccc3c(c2)OCO3)cc2c1OCO2`, the IC50 in assay [1] was over 260 µM; in assay [2] it was 26.4 µM; in [9] it was 23.2 µM. For the same compound, the Activity is listed as 90% in [3]; 80% in assay [4]; 124% in assay [5]; 86% in assay [6]; 103% in assay [7]; 109% in assay [8].

Regarding `COc1ccc(CCN(C)CCCC(C#N)(c2ccc(OC)c(OC)c2)C(C)C)cc1OC` (centres undefined) [VERAPAMIL], the Activity is recorded as 104% in [4], 144% in assay [5] and 106% in assay [8].

With `COc1cccc2c1C(=O)c1c(O)c3c(c(O)c1C2=O)C[C@@](O)(C(=O)CO)C[C@@H]3O[C@H]1C[C@H](N)[C@H](O)[C@H](C)O1` [DOXORUBICIN], the figures for the concentration for half-maximal inhibition (IC50) in assay [1], in assay [2] and in assay [9] were 0.38 µM, 0.69 µM and 0.22 µM, respectively.

In the case of `COc1cc(C[C@@H]2COC(=O)[C@H]2Cc2cc(OC)c3c(c2)OCO3)cc2c1OCO2`, the IC50 was over 241 µM in assay [1], 208 µM in assay [2] and 130 µM in assay [9]. Moreover, the Activity in assay [3] is 104%; in assay [4], 93%; in assay [5], 116%; in assay [6], 81%; in assay [7] it was 86%; in [8], 91%.

As to `COc1cc(C(=O)[C@@H]2C(=O)OC[C@H]2Cc2cc(OC)c3c(c2)OCO3)cc(OC)c1O`, the values for the IC50 in assay [1], in assay [2] and in assay [9] were 172 µM, 185 µM and 127 µM, respectively.

As to `COc1cc([C@@H](O)[C@H]2C(=O)OC[C@@H]2Cc2cc(OC)c3c(c2)OCO3)cc(OC)c1O`, the IC50 is over 231 µM in assay [1], over 231 µM in assay [2] and 229 µM in assay [9]. Also, the Activity was 88% in [3]; 91% in [4]; 104% in assay [5]; 78% in assay [6]; 96% in assay [7]; 93% in [8].

For `COc1cc(C[C@H](COC(C)=O)[C@@H](COC(C)=O)Cc2cc(OC)c3c(c2)OCO3)cc2c1OCO2`, the IC50 in assay [1], in [2] and in [9] was over 199 µM throughout.

As usually defined, the IC50 is the point on the concentration scale where inhibition reaches its midpoint.

Values taken from ChEMBL document CHEMBL1157250, “Bioactive dibenzylbutyrolactone and dibenzylbutanediol lignans from Peperomia duclouxii” (J Nat Prod, 2006).
